The record followed here is ChEMBL document CHEMBL1156600, “Diacarperoxides, norterpene cyclic peroxides from the sponge Diacarnus megaspinorhabdosa” (J Nat Prod, 2008).

One may read the EC50 as the concentration giving half of the maximal effect. The low end stands for greater potency, the high end for weaker potency.

Converted amounts (≈) assume the structure as drawn. The source made the active and inactive calls. The rule behind the calls is not given here.

For one data set, the system named is L5178Y. Kind of data set: Cytotoxicity against mouse L5178Y cells by MTT assay. Type of data set: functional, cell-based. An outline of the steps:
(§1)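 Antiproliferative MTT (microculture tetrazolium) read-out in cancer cell lines: HeLa human cervix carcinoma, L5178Y mouse lymphoma, PC12 rat […] cells.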
On the technique in general: Formazan colour is commonly taken as a measure of viable cells.

Another data set concerns HeLa. In words: Cytotoxicity against human HeLa cells by MTT assay. The class given is functional, cell-based. The method in brief:
as §1

A further data set has as its system PC-12. Kind of data set: Cytotoxicity against rat PC12 cells by MTT assay. The class given is functional, cell-based. An outline of the steps: as §1
Data set [1] can be described thus: Toxicity in Artemia salina assessed as mortality at 10 ug/ml after 24 hrs. The class given is organism-based. The note with it: in vivo, read-out: Activity.
Data set [2] is described as follows: Toxicity in Artemia salina assessed as mortality at 10 ug/ml after 48 hrs. Type of data set: organism-based. The note with it: in vivo, read-out: Activity.

Regarding `COC(=O)[C@H](C)[C@@H]1CC[C@@](C)(CCC2=C(C)CCCC2(C)C)OO1`, the result with L5178Y, with HeLa and with PC-12 was inactive. Also, the mortality at 24 h, 10 ug/ml in data set [1] is 25%. In addition, the mortality at 48 h, 10 ug/ml in data set [2] amounted to 65%.

In the case of `CCCC(O)CCC(C)(O)CC/C=C(\C)CCC1=C(C)CCCC1(C)C` (centres undefined) [DIACARDIOL A], the half-maximal effective concentration (EC50) is 4.8 µg/mL (≈ 13.2 µM) with L5178Y, over 10 µg/mL in the data set with HeLa and over 10 µg/mL in the data set with PC-12. The mortality at 24 h, 10 ug/ml in data set [1] was 20%. Besides, the mortality at 48 h, 10 ug/ml in data set [2] was found to be 40%.

In turn, `COC(=O)[C@H](C)[C@H]1CC[C@@](C)(CCC2=C(C)C(=O)CCC2(C)C)OO1` [DIACARPEROXIDE A] came in with a 50% effective concentration (EC50) in the data set on L5178Y of over 10 µg/mL. Also, the outcome in the data set on HeLa and in the data set on PC-12 was inactive. Also, the mortality at 24 h, 10 ug/ml in data set [1] turned out to be 35%. Besides, the mortality at 48 h, 10 ug/ml in data set [2] stood at 55%.

Regarding `COC(=O)[C@@H](C)[C@@H]1CC[C@](C)(CCC(=O)C(C)(C)CCCC(C)=O)OO1` [DIACARPEROXIDE B], a half-maximal response with L5178Y (EC50) required 10 µg/mL (≈ 27 µM). In addition, the result with HeLa and with PC-12 was inactive. In addition, in data set [1], the mortality at 24 h, 10 ug/ml came out at 45%. Moreover, in data set [2], the mortality at 48 h, 10 ug/ml is 55%.

As for `COC(=O)[C@H](C)[C@@H]1CC[C@@](C)(CCC(=O)C(C)(C)CCCC(C)=O)OO1` [DIACARPEROXIDE C], the EC50 in the data set on L5178Y was over 10 µg/mL. The result in the data set with HeLa and in the data set with PC-12 was inactive. Also, in data set [1], the mortality at 24 h, 10 ug/ml is 35%. Further, the mortality at 48 h, 10 ug/ml in data set [2] is 55%.

Turning to `CC1=C(CC[C@]2(C)CC[C@H]([C@@H](C)C(=O)O)OO2)[C@]2(C)CCCC(C)(C)[C@H]2CC1` [DIACARPEROXIDE D], the half-maximal effective concentration (EC50) with L5178Y was under 0.1 µg/mL; in the data set on HeLa, 0.17 µg/mL (≈ 0.433 µM); in the data set with PC-12, 8.1 µg/mL (≈ 20.6 µM).

On to `CC1=C(CC[C@]2(C)CC[C@H]([C@@H](C)C(=O)O)OO2)[C@@]2(C)CCCC(C)(C)[C@@H]2CC1=O` [DIACARPEROXIDE F], for which the half-maximal effective concentration (EC50) amounted to 0.06 µg/mL (≈ 0.148 µM) in the data set on L5178Y, 0.6 µg/mL (≈ 1.48 µM) with HeLa and 0.8 µg/mL (≈ 1.97 µM) in the data set on PC-12.

For the molecule `COC(=O)[C@H](C)[C@H]1CC[C@@](C)(CCC2=C(C)C(=O)C[C@@H]3C(C)(C)CCC[C@@]23C)OO1` [DIACARPEROXIDE G], the 50% effective concentration (EC50) in the data set on L5178Y is 2 µg/mL (≈ 4.76 µM); with HeLa, over 10 µg/mL; in the data set with PC-12, over 10 µg/mL. Besides, the mortality at 24 h, 10 ug/ml in data set [1] stood at 50%. The mortality at 48 h, 10 ug/ml in data set [2] worked out at 60%.

Consider `CC1=C(CC/C(C)=C/CC[C@@]2(C)CC[C@@H]([C@H](C)C(=O)O)OO2)C(C)(C)CCC1` [EPIMUQUBILIN A], for which the EC50 is 0.28 µg/mL (≈ 0.713 µM) with L5178Y, 7.2 µg/mL (≈ 18.3 µM) with HeLa and over 10 µg/mL with PC-12. Moreover, the mortality at 24 h, 10 ug/ml in data set [1] was 25%. Moreover, the mortality at 48 h, 10 ug/ml in data set [2] turned out to be 50%.

For `C=C1CCCC(C)(C)C1(O)CC/C(C)=C/CC[C@]1(C)CC[C@H]([C@@H](C)C(=O)OC)OO1` (some centres undefined) [EPIMUQUBILIN B], the results for the EC50 in the data set with L5178Y, with HeLa and with PC-12 were under 0.1 µg/mL, 1 µg/mL (≈ 2.37 µM) and 6 µg/mL (≈ 14.2 µM), respectively. The mortality at 24 h, 10 ug/ml in data set [1] was 45%. For the same molecule, the mortality at 48 h, 10 ug/ml in data set [2] is 60%.

`COC(=O)[C@H](C)[C@@H]1CC[C@@](C)(CCC2=C(C)C(=O)CCC2(C)C)OO1` [METHYL DIACARNOATE A] had an EC50 with L5178Y of under 3 µg/mL. The result with HeLa and with PC-12 was inactive.

In the case of `COC(=O)[C@H](C)[C@H]1CC[C@@](C)(CCC2=C(C)CCCC2(C)C)OO1` [NUAPAPUIN A METHYL ESTER], the EC50 was 0.76 µg/mL (≈ 2.25 µM) in the data set with L5178Y, 5.5 µg/mL (≈ 16.2 µM) in the data set on HeLa and 6.2 µg/mL (≈ 18.3 µM) with PC-12. Moreover, the mortality at 24 h, 10 ug/ml in data set [1] was found to be 100%. In addition, the mortality at 48 h, 10 ug/ml in data set [2] was 100%.
